Ten compounds from ChEMBL document CHEMBL1777764, “Synthesis and evaluation of 1-(1H-indol-3-yl)ethanamine derivatives as new antibacterial agents” (Bioorg Med Chem, 2011) can be followed below.

Common to all, as to type: functional
The test system of test [1] is Staphylococcus aureus. Nature of the test: Antibacterial activity against Staphylococcus aureus ATCC 25923 after 18 hrs by broth microdilution method. To be noted: ATCC 25923, 18 h. The method, boiled down:
(§1)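 MIC by broth microdilution per ISO 20776-1:2006 and CLSI M07-A8. Inoculum 10^6 cfu/ml in Mueller-Hinton broth with compound serially diluted, final concentrations 2 to 128 ug/ml, duplicate rows, no-drug growth control. Incubation 18 h at 37 °C. MIC taken as lowest concentration giving complete inhibition of visible growth. Each compound tested at least twice.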
For orientation: In broth dilution the organism is exposed to a series of concentrations in liquid medium.

The test system of test [2] is Staphylococcus aureus. Nature of the test: Antibacterial activity against Staphylococcus aureus ATCC 29213 after 18 hrs by broth microdilution method. To be noted: ATCC 29213, 18 h. In a few lines:
as §1

The test system of test [3] is Staphylococcus aureus. Nature of the test: Antibacterial activity against Staphylococcus aureus ATCC 9144 after 18 hrs by broth microdilution method. To be noted: ATCC 9144, 18 h. In a few lines: as §1
Test [4] relates to Staphylococcus aureus. Nature of the test: Antibacterial activity against Staphylococcus aureus ATCC 6538 after 18 hrs by broth microdilution method. The conditions noted are these: ATCC 6538, 18 h. The method, boiled down:
as §1

Test [5] has as its system Staphylococcus aureus. Nature of the test: Antibacterial activity against Staphylococcus aureus CIP 65.6 after 18 hrs by broth microdilution method. To be noted: CIP 65.6, 18 h. The method, boiled down:
as §1

Test [6] concerns Staphylococcus aureus. Nature of the test: Antibacterial activity against Staphylococcus aureus CIP 103428 after 18 hrs by broth microdilution method. The conditions noted are these: CIP 103428, 18 h. In a few lines: as §1
In test [7] the test system is Staphylococcus epidermidis. Nature of the test: Antibacterial activity against Staphylococcus epidermidis ATCC 12228 after 18 hrs by broth microdilution method. The conditions noted are these: ATCC 12228, 18 h. In a few lines:
as §1

In test [8] the test system is Staphylococcus epidermidis. Nature of the test: Antibacterial activity against Staphylococcus epidermidis CIP 81.55 after 18 hrs by broth microdilution method. The conditions noted are these: CIP 81.55, 18 h. In a few lines:
as §1

Test [9] concerns Staphylococcus epidermidis. Nature of the test: Antibacterial activity against Staphylococcus epidermidis CIP 103627 after 18 hrs by broth microdilution method. The conditions noted are these: CIP 103627, 18 h. In a few lines: as §1

Structures are written as SMILES. Converted amounts (≈) assume the structure as drawn.

The MIC is the smallest concentration in the dilution series that meets the test's criterion for growth inhibition. On to `CC(C)(C)OC(=O)NCC(NO)c1c[nH]c2cc(Cl)ccc12` (stereo not given), for which the MIC in test [1], in test [2], in [3], in test [4], in [5] and in test [6] was 128 µg/mL (≈ 393 µM) in each case. Also, the MIC in test [7], in test [8] and in test [9] was > 128 µg/mL in each case.

In the case of `CC(NO)c1c[nH]c2ccccc12` (stereo not given), the MIC in test [1], in [2], in test [3], in [4], in test [5] and in [6] was 128 µg/mL (≈ 726 µM) throughout. Besides, the minimum inhibitory concentration (MIC) in [7], in [8] and in [9] was 64 µg/mL (≈ 363 µM) throughout.

With `CC(NO)c1c[nH]c2ccc(F)cc12` (stereo not given), the minimal inhibitory concentration (MIC) in test [1], in test [2], in test [3], in [4], in test [5] and in [6] was 64 µg/mL (≈ 330 µM) each time. The minimum inhibitory concentration (MIC) in [7], in test [8] and in test [9] was 64 µg/mL (≈ 330 µM) each time.

As to `CC(C)(C)OC(=O)NCC(NO)c1c[nH]c2ccc(F)cc12` (stereo not given), the minimal inhibitory concentration (MIC) in test [1], in test [2], in test [3], in test [4], in test [5] and in test [6] was > 128 µg/mL each time. The MIC in test [7], in test [8] and in [9] was > 128 µg/mL throughout.

Regarding `CC(C)(C)OC(=O)NCC(NO)c1c[nH]c2ccc(Br)cc12` (stereo not given), the minimal inhibitory concentration (MIC) in test [1], in [2], in [3], in [4], in test [5] and in [6] was 32 µg/mL (≈ 86.4 µM) each time. In addition, the minimal inhibitory concentration (MIC) in test [7], in test [8] and in [9] was 64 µg/mL (≈ 173 µM) throughout.

On to `CC(C)(C)OC(=O)NCC(NO)c1c[nH]c2cccc(Br)c12` (stereo not given), for which the MIC in test [1], in test [2], in test [3], in test [4], in test [5] and in [6] was 128 µg/mL (≈ 346 µM) each time. Moreover, the MIC in test [7], in test [8] and in [9] was 128 µg/mL (≈ 346 µM) in each case.

Turning to `CC(NO)c1c[nH]c2ccc(Br)cc12` (stereo not given), the minimal inhibitory concentration (MIC) in test [1], in test [2], in test [3], in test [4], in test [5] and in test [6] was 64 µg/mL (≈ 251 µM) in each case. Further, the MIC in test [7], in test [8] and in [9] was 64 µg/mL (≈ 251 µM) in each case.

Take `CC(C)(C)OC(=O)NCC(NO)c1c[nH]c2ccc(I)cc12` (stereo not given): the MIC in test [1], in test [2], in [3], in [4], in [5] and in test [6] was 32 µg/mL (≈ 76.7 µM) throughout. Besides, the minimal inhibitory concentration (MIC) in test [7], in [8] and in test [9] was 64 µg/mL (≈ 153 µM) in each case.

Turning to `CC(C)(C)OC(=O)NCC(NO)c1c[nH]c2ccc(Cl)cc12` (stereo not given), the MIC in test [1], in test [2], in [3], in test [4], in test [5] and in [6] was 64 µg/mL (≈ 196 µM) in each case. Also, the minimal inhibitory concentration (MIC) in test [7], in test [8] and in test [9] was 64 µg/mL (≈ 196 µM) each time.

Regarding `CC(C)(C)OC(=O)NCC(NO)c1c[nH]c2cc(Br)ccc12` (stereo not given), the minimal inhibitory concentration (MIC) in [1], in [2], in test [3], in [4], in [5] and in test [6] was 64 µg/mL (≈ 173 µM) throughout. Also, the minimal inhibitory concentration (MIC) in [7], in [8] and in [9] was 64 µg/mL (≈ 173 µM) throughout.
